TRPC4 agonist: activators of mouse TRPC4 channel; Q9QUQ5; AID 2237; HEK293 TRPC4beta/mu-opioid, Fluo4 calcium fluorescence; active compounds read high; hit rate 0.49% among 310,000; B-score at 10 µM;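 active = B-score above 5 SD of library B-scores, and initial fluorescence ratio not above library mean plus 5 SD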;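 also: positive B-score marks a calcium rise read as TRPC4 activation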
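Test system: HEK293 cells stably co-expressing mouse TRPC4beta and mu-opioid receptor | Schedule: Fluo4 dye loading 45 min at room temperature, 110 s recording | Measured by: Kinetic Fluo4 calcium fluorescence, 5 s baseline at 1 Hz | Evaluation: B score of integrated ratio | Controls: Buffer (low) and maximal DAMGO (high)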
TRPC6 act: activates the mouse TRPC6 cation channel; HEK293-TRPC6 membrane potential dye fluorescence; active compounds read high; B-score at 10 µM; hit rate 0.13% among 310,000;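 active = B-score of the integrated fluorescence ratio above library mean plus 3 SD, and starting fluorescence ratio within library mean plus 5 SD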;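 also: higher score means more depolarization so channel activation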
TRPC4 PAM: allosteric potentiators of mouse TRPC4 channel; Q9QUQ5; HEK293 TRPC4beta/mu-opioid, DAMGO EC20, Fluo-4 Ca2+ flux; active compounds read high; B-score at 10 µM; hit rate 0.42% among 310,000; AID 2227;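 active = B-score of calcium response area above 5 SD of library B-scores, with initial fluorescence ratio within 5 SD of library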;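 also: B-score of integrated fluorescence ratio over time as area under calcium response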
TRPC6 inh: inhibitors of mouse TRPC6 channel | AID 2553 | B-score at 10 µM | hit rate 1.1% among 310,000 | HEK293-TRPC6, membrane potential dye, ACh-evoked depolarization; active compounds read low;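 active = B-score under library mean minus 3 SD, initial fluorescence not abnormally high, positive integrated signal ratio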;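 also: B-score derived from integrated fluorescence ratio over the kinetic read; more negative B-score means stronger inhibition of depolarization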
TRPC4 inh: TRPC4 (mouse) channel inhibition; HEK293 TRPC4beta/mu-opioid, DAMGO-evoked Fluo4 calcium flux; active compounds read low; AID 2247; B-score at 10 µM; hit rate 0.39% among 300,000;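 active = B-score over 3 SD under the library average, no early fluorescence shift, positive overall ratio signal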
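Assay system – HEK293 line stably carrying TRPC4beta and mu-opioid receptor · Doses – single dose · Detection – Fluo4 calcium-dye fluorescence, kinetic read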
* hit, by the source's call; i = inactive; ! = not confirmed by another sample. Compounds with a hit are over-represented: about 2.3% of the library has one in this group of screens.

SMILES	TRPC4 agonist	TRPC6 act	TRPC4 PAM	TRPC6 inh	TRPC4 inh
CN1CCN(c2ccc([N+](=O)[O-])cc2Cl)CC1	i	i	27*	i	i
CC(C)CC(NC(=O)C1CCCCC1)C(=O)N1CCC2(CC1)OCCO2 (configuration not stated)	i	i	i	i	i
CCOC(=O)C(O)(c1ccc(NC(=S)NC(=O)c2ccc(Cl)cc2Cl)cc1)C(F)(F)F (configuration not stated)	i	i	13*	i	i
CC(=O)NC1CC2CCC(C1)N2 (configuration not stated)	i	i	i	i	i
CCOC(=O)C1(c2ccccc2)CCN(CCC(=O)Nc2ccccc2OC)CC1	50*	i	i	i	i
Cn1c(N2CCNCC2)nc2ccccc21	105*	i	i	i	i
CCCN1CCCC(C(=O)c2cc(C)c(OC)c(C)c2)C1 (configuration not stated)	i	i	i	i	i
CNC(C)Cc1ccccc1Sc1ccc(O)cc1 (configuration not stated)	i	i	i	i	-6*
COc1cccc(CNCCc2c[nH]c3ccccc23)c1	i	i	i	i	i
c1ccc(C2NCCc3[nH]cnc32)cc1 (configuration not stated)	i	i	i	i	i
CCOC(=O)c1cccc(-[n+]2c(-c3ccccc3)cc(-c3ccccc3)cc2-c2ccccc2)c1	i	i	i	i	i
CCN1CCN(Cc2cc(Br)cc(Br)c2O)CC1	200*	i	i	i	i
O=C(CN1CCCC1)Nc1ccc(Cl)cc1C(=O)c1ccccc1	i	i	i	i	-6*
CN1Cc2c(c(C#N)c(N)n(C)c2=S)CC1(C)C	i	i	i	i	i
CCOC(=O)C1(c2ccccc2)CCN(CC(=O)Nc2ccc(C)cc2)CC1	i	i	i	i	-8*
COc1ccc(CN2C(=O)NC(=O)/C(=C/c3ccc([N+](=O)[O-])s3)C2=O)cc1	i	i	i	i	i
CN1CCN(CCOC2c3ccccc3CSc3ccc(Cl)cc32)CC1 (configuration not stated)	i	i	i	i	i
CCOc1cccc(CNCCc2c(C)[nH]c3ccc(OC(F)(F)F)cc23)c1O	i	i	i	i	i
CN(C)C1(CNC(=O)c2ccc(Cl)c(S(=O)(=O)NCc3ccco3)c2)CCCCC1	73*	i	i	i	i
O=c1cccc2n1C[C@H]1C[C@@H]2CN2CCCC[C@@H]12	i	i	i	i	i
COc1ccc(-n2c(CNCCc3ccc(C)cc3)nc3ccccc3c2=O)cc1	134*	i	i	i	i
CN(C)c1ccc(-[n+]2c(-c3ccccc3)cc(-c3ccccc3)cc2-c2ccccc2)cc1	i	i	11*	i	i
CN(CCOc1ccc(C=C2C(=O)NC(=O)NC2=O)cc1)c1ccccn1	46*	i	i	i	-6*
Cc1nn(Cc2ccc(Cl)cc2Cl)c(Cl)c1C(=O)O	i	i	i	i	i
CCCOP(=O)(OCCC)C(NC(=O)c1cc(OC)c(OC)c(OC)c1)c1ccccc1 (configuration not stated)	i	i	i	i	i
O=c1cc(CN2CCNCC2)nc2sccn12	i	i	i	i	i
Oc1c(Br)cc(Br)cc1CN1CCN(Cc2ccccc2)CC1	i	i	20*	i	i
CN(C)CCCN=Cc1c(O)n(CCc2ccccc2)c(=O)[nH]c1=O	i	i	i	i	i
OC(CN1CCC(c2c[nH]c3ccccc23)CC1)C(F)(F)F (configuration not stated)	i	i	i	i	i

Assay outcomes as filed in PubChem BioAssay.
